In ChEMBL document CHEMBL6115033, “Discovery of a Pyrazolopyridinone-Based MYC Inhibitor That Selectively Engages Intracellular c-MYC and Disrupts MYC-MAX Heterodimerization” (J Med Chem, 2025):
Calls of active or inactive are those of the source.

Columns and labels:
[1] = system: P493-6; assay: Antiproliferative activity against human P493-6 cells expressing MYC assessed as inhibition of cell proliferation at 25 uM incubated for 96 hrs by cell titer glo assay; assay type: functional, cell-based
Procedure, shortened: (§1)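 P493-6 cells, either untreated (high MYC) or MYC-off after 0.1 µg/mL tetracycline for 72 h, were exposed to 25 µM for 96 h. Read-out was % survival by CellTiter-Glo luminescence. Mean ± SD, n = 6, unpaired t-test.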

[2] = Induction of apoptosis in human P493-6 cells assessed as early apoptotic cells at 50 uM incubated for 24 hrs by Annexin V/PI staining based flow cytometry analysis (reference value: 2.52 %); assay type: functional
[3] = system: P493-6; assay: Downregulation of MYC level in human P493-6 cells incubated for 24 hrs by Western blot analysis; assay type: functional, cell-based; details: dose <= 50.0 µM
Procedure, shortened: (§2)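 Cells (300,000/well) were plated 24 h, then exposed to graded concentrations or DMSO for 24 h. Laemmli lysates were run on 4–20% SDS-PAGE and immunoblotted for MYC. Levels were normalized to actin. Mean ± SD, n = 2, one-way ANOVA with Dunnett.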

[4] = system: P493-6; assay: Downregulation of E2F1 mRNA expression in human P493-6 cells at 25 uM incubated for 12 hrs by qRT-PCR analysis; assay type: functional, cell-based
Procedure, shortened: (§3)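 Cells (500,000/well) were cultured with or without 25 µM for the indicated time. Total RNA was extracted with TRIzol and reverse-transcribed. qPCR used SYBR green with target-gene primers, reported as ΔΔCT.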

[5] = system: P493-6; assay: Downregulation of CDC25C mRNA expression in human P493-6 cells at 25 uM incubated for 12 hrs by qRT-PCR analysis; assay type: functional, cell-based; procedure, shortened: as §3
[6] = system: MDA-MB-468; assay: Downregulation of CDK2 mRNA expression in human MDA-MB-468 cells at 25 uM incubated at 48 hrs by qRT-PCR analysis; assay type: functional, cell-based; procedure, shortened: as §3
[7] = molecular target: T1, c-Myc/c-Max (Homo sapiens) (UniProt P01106+P61244); assay: Disruption of MYC-MAX interaction in human MDA-MB-468 cells at 25 uM incubated for 12 hrs by proximity ligation assay
[8] = system: MDA-MB-468; assay: Downregulation of CDC25C mRNA expression in human MDA-MB-468 cells at 25 uM incubated at 48 hrs by qRT-PCR analysis; assay type: functional, cell-based; procedure, shortened: as §3
[9] = Induction of apoptosis in human P493-6 cells assessed as late apoptotic cells at 50 uM incubated for 24 hrs by Annexin V/PI staining based flow cytometry analysis (reference value: 6.52 %); assay type: functional
[10] = system: P493-6; assay: Downregulation of MYC level in human P493-6 cells measured at 20 to 60 mins by Western blot analysis; assay type: functional, cell-based; details: time 20-60 min
Procedure, shortened: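 Cells were pretreated with 25 µM or DMSO for 3 h, then given 50 µg/mL cycloheximide for the indicated times. MYC was measured by western blot, and half-life came from a one-phase exponential decay fit.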

[11] = system: MDA-MB-468; assay: Downregulation of E2F2 mRNA expression in human MDA-MB-468 cells at 25 uM incubated at 48 hrs by qRT-PCR analysis; assay type: functional, cell-based; procedure, shortened: as §3
[12] = Induction of apoptosis in human P493-6 cells assessed as necrotic cells at 25 uM incubated for 24 hrs by Annexin V/PI staining based flow cytometry analysis (reference value: 0.11 %); assay type: functional
[13] = system: MDA-MB-468; assay: Induction of apoptosis in human MDA-MB-468 cells assessed as effect on caspase-3 level at 50 uM incubated for 24 hrs
[14] = system: MDA-MB-468; assay: Downregulation of CDK2 mRNA expression in human MDA-MB-468 cells at 25 uM incubated for 12 hrs by qRT-PCR analysis; assay type: functional, cell-based; procedure, shortened: as §3
[15] = system: MDA-MB-468; assay: Downregulation of MYC level in human MDA-MB-468 cells incubated for 24 hrs by Western blot analysis; assay type: functional, cell-based; details: dose <= 50.0 µM; procedure, shortened: as §2
[16] = molecular target: Myc proto-oncogene protein (Homo sapiens) (UniProt P01106); assay: Binding affinity to MYC in human P493-6 cells assessed as thermal stabilization by measuring melting temperature at 25 uM measured for 2 hrs by CETSA analysis (reference value: 42 degreeC)
[17] = system: P493-6; assay: Antiproliferative activity against tetracycline-treated human P493-6 cells expressing MYC assessed as inhibition of cell proliferation at 25 uM incubated for 96 hrs by cell titer glo assay; assay type: functional, cell-based; procedure, shortened: as §1
[18] = system: MDA-MB-468; assay: Downregulation of E2F1 mRNA expression in human MDA-MB-468 cells at 25 uM incubated at 48 hrs by qRT-PCR analysis; assay type: functional, cell-based; procedure, shortened: as §3
[19] = system: MDA-MB-468; assay: Downregulation of CCNA2 mRNA expression in human MDA-MB-468 cells at 25 uM incubated at 48 hrs by qRT-PCR analysis; assay type: functional, cell-based; procedure, shortened: as §3
[20] = molecular target: Myc proto-oncogene protein (Homo sapiens) (UniProt P01106); assay: Binding affinity to MYC in human P493-6 cells assessed as thermal stabilization by measuring melting temperature at 25 uM measured for 2 hrs by CETSA analysis
[21] = system: P493-6; assay: Induction of apoptosis in human P493-6 cells assessed as effect on caspase-3 level at 50 uM incubated for 24 hrs
[22] = system: P493-6; assay: Induction of apoptosis in human P493-6 cells assessed as effect on cleaved PARP level at 50 uM incubated for 24 hrs
[23] = molecular target: T1, c-Myc/c-Max (Homo sapiens); assay: Disruption of MYC-MAX heterodimerization in human P493-6 cells incubated for 12 hrs; assay type: cell-based
Procedure, shortened: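 Cells were given 25 µM or DMSO for 0, 3, 5 and 12 h. Cytoplasmic and nuclear lysate fractions were pooled. 2 mg protein was immunoprecipitated with MYC antibody overnight, then protein A/G beads for 4 h at 4 °C. Bound MAX was detected by western blot and quantified relative to MYC; MAX input was also measured.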

[24] = system: MDA-MB-468; assay: Downregulation of MYC level in human MDA-MB-468 cells at 50 uM incubated for 24 hrs in presence of MG132 by Western blot analysis; assay type: functional, cell-based; details: in the assay text read “Stabilization of MYC protein level” for “Downregulation of MYC level”
Procedure, shortened: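 MDA-MB-468 cells were pretreated with 30 µM MG132 for 1 h, then exposed to graded concentrations or DMSO for 24 h. MYC was read by western blot.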

[25] = system: P493-6; assay: Downregulation of E2F2 mRNA expression in human P493-6 cells at 25 uM incubated for 12 hrs by qRT-PCR analysis; assay type: functional, cell-based; procedure, shortened: as §3
[26] = system: P493-6; assay: Downregulation of CCNA2 mRNA expression in human P493-6 cells at 25 uM incubated for 12 hrs by qRT-PCR analysis; assay type: functional, cell-based; procedure, shortened: as §3
[27] = molecular target: T1, c-Myc/c-Max (Homo sapiens); assay: Disruption of MYC-MAX interaction in human MDA-MB-468 cells at 25 uM incubated for 3 to 12 hrs by immunofluorescence analysis; assay type: cell-based; details: time 3-12 hrs
[28] = system: MDA-MB-468; assay: Downregulation of MYC level in human MDA-MB-468 cells at 25 uM by Western blot analysis; assay type: functional, cell-based; details: time 9-24 hrs
Procedure, shortened: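 MDA-MB-468 cells were exposed to 25 µM over a time course of up to 24 h. MYC and FBXW7 were read by western blot.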

T1 sequence (P01106 whole entry): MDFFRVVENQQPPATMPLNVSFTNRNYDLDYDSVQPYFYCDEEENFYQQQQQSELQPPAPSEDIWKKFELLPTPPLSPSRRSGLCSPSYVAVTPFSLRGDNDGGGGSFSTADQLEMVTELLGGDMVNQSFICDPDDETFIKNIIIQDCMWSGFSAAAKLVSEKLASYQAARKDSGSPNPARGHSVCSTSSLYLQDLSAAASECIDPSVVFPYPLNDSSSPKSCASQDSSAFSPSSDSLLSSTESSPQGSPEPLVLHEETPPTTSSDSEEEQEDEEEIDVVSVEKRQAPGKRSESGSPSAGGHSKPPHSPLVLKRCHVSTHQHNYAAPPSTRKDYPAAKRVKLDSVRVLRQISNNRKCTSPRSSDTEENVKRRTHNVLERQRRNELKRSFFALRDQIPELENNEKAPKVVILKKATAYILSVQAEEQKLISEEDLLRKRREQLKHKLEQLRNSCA
T1 sequence (P61244 2-160 partner limits assumed): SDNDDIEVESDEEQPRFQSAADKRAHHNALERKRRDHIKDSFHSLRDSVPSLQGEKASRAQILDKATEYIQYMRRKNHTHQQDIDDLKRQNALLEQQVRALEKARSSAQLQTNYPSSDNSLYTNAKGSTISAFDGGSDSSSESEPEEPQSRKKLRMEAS
Sequence of Myc proto-oncogene protein (Homo sapiens) (P01106 whole entry): as the sequence (P01106 whole entry) above

N#Cc1cc2c(-c3ccc(Cl)cc3)nn(-c3ccccc3)c2[nH]c1=O
17.6%: Activity [9]
active: Activity [1] | Activity [3] Dose-dependent-effect | Activity [4] | Activity [5] | Activity [6] | Activity [7] | Activity [8] | Activity [10] | Activity [11] | Activity [13] | Activity [14] | Activity [15] Dose-dependent-effect | Activity [17] | Activity [18] | Activity [19] | Activity [21] | Activity [22] | Activity [23] | Activity [24] | Activity [25] | Activity [26] | Activity [27] | Activity [28] Time-dependent-effect
0.095%: Activity [12]
38 °C: Tm [16]
35 °C: Tm [20]
5.11%: Activity [2]
